Rows were chosen to be rich in hits. Some 0.59% of all compounds tested hit in one or more screens of this group.
OXTR potentiator – human OXTR potentiators, primary screen, fluorescence, CHO-OTR cells, Fluo-8 calcium; Oxytocin receptor (Homo sapiens), P30559; Fluo-8 calcium fluorescence, potentiator mode; 0% = oxytocin EC15, 100% = EC100; activation, % at 3 µM; 320,000 compounds, 0.061% hits; AID 2445, 2010;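 active = activation above that plate's cutoff, the mean activation of tested compounds plus 3 SD, cut at about 6.6% in these data, passing the limit was not always enough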;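 note: 100% uses oxytocin at 75 nM as the full agonist control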
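Dosing: Single dose, 3.0 µM nominal final compound concentration | Material: Human OTR in CHO cells | Technique: Kinetic Fluo-8 calcium fluorescence | Benchmarks: EC15 oxytocin alone as 0%, 75 nM oxytocin as 100% | Probe or stimulus: Oxytocin at about EC15, sub-maximal agonist stimulus | Incubation: Compound 6 min at room temperature before oxytocin, 100 s read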
TRPML3 ag – human TRPML3 channel agonists, primary screen, cell-based, HEK293 TRPML3-YFP, Fluo-8 calcium fluorescence, 3 µM. Mucolipin-3 (Homo sapiens), Q8TDD5. 100% = the carbachol control signal. activation, % at 3 µM. 220,000 compounds, 0.29% hits. AID 1448, 2008;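 active = activation above its plate's cutoff, the mean activation of the plate's test wells plus 3 SD, cut at about 12% in these data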;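 note: 0% = DMSO only wells and 100% = carbachol wells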
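Test system – HEK293 line with stable expression of human TRPML3-YFP channel · Control set – carbachol 87 µM final as high control (100%), DMSO as low control (0%) · Signal – Fluo-8 calcium dye fluorescence, ex 470-495, em 515-575 nm · Incubation – 1-h 37 °C dye load, 5-s basal, 120-s post-compound reads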
OXTR ag – human OXTR agonists, primary screen, fluorescence, CHO-OTR cells, Fluo-8 calcium | Oxytocin receptor (Homo sapiens), P30559 | Fluo-8 calcium fluorescence; normalized: DMSO 0%, oxytocin 100% | activation, % at 3 µM | 320,000 compounds, 0.32% hits | AID 2435, 2010;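 active = activation above the mean of all tested compounds plus 3 SD, cutoff set per screening run, cut at about 20% in these data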;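 note: peak over basal fluorescence ratio from a 100 s FLIPR kinetic read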
zfTRPN1 agonist – zebrafish TRPN1 channel agonists, primary screen, cell-based, HEK293, calcium fluorescence; activation, % at 3 µM; HEK293 zebrafish TRPN1-YFP, Fluo-8 calcium fluorescence; 100% = response to 87 µM carbachol; 220,000 compounds, 0.18% hits; transient receptor potential cation channel N1 (TRPN1/NompC), Danio rerio; AID 1424, 2008;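 active = activation above its plate's cutoff, the mean activation of test wells on that plate plus 3 SD, cut at about 19% in these data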;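 note: 0% = DMSO alone and 100% = 87 µM carbachol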
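Control set: carbachol 87 µM as high control, DMSO as low control; system: HEK293 stable line with zebrafish TRPN1-YFP; read-out: % activation versus carbachol response; detection: intracellular calcium fluorescence with Fluo-8; doses: single test compound dose, 3 µM nominal, 0.3% DMSO; schedule: dye 1 h 37 °C plus 30 min RT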
V1R ag counter – agonists of human V1a receptor, primary screen, counter-screen for OXTR agonist project, fluorescence, CHO-V1R cells. 320,000 compounds, 0.25% hits. activation, % at 3 µM. Fluo-8 calcium fluorescence, agonist mode; 0% DMSO, 100% 3 nM vasopressin. Vasopressin V1a receptor (Homo sapiens), P37288;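 active = activation above the mean activation of all tested compounds plus 3 SD, per screening run, cut at about 20% in these data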;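 note: signal is peak over basal fluorescence ratio across a 100 second FLIPR read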
Target sequence (P37288 whole entry, looked up): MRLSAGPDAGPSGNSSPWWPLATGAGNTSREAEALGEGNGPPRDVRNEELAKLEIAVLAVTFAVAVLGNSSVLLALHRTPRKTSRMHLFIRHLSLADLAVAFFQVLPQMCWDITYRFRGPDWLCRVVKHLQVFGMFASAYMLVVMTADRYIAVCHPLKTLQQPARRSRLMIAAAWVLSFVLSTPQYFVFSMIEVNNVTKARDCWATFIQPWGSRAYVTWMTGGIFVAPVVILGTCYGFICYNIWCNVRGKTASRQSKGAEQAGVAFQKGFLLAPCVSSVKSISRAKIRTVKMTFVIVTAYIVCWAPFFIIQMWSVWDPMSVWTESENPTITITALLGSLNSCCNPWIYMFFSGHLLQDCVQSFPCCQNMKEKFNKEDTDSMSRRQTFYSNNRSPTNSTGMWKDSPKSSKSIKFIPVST
Active calls of the source: *; / = no result shown; + = active, no number.

SMILES	OXTR potentiator	TRPML3 ag	OXTR ag	zfTRPN1 agonist	V1R ag counter
CCOc1ccc(OCCC(=O)OCC(=O)Nc2ccc3c(c2)OCCO3)cc1	2.8	/	-1.1	/	0.5
CCOc1ccccc1-c1c2cc(O)c(=O)cc-2oc2cc(O)c(O)cc12	/	7.7	/	4.3	/
Cc1ccc(NC(=O)CSCc2cc(=O)n3ccsc3n2)cc1	-0.7	/	0.1	/	0.7
O=C(OCn1ncc(Cl)c(Cl)c1=O)c1ccccc1Cl	17.0*	-0.3	-2.0	-0.7	-2.0
CCC(=O)c1ccc(OCc2ccc(C(=O)c3ccccc3)cc2)cc1	-11.5	1.5	7.2	5.5	4.8
O=S(=O)(c1ccc(Cl)c2ccccc12)N1CCCC1	-1.0	8.6	-2.0	-2.6	-1.2
N=c1n(Cc2ccc(Cl)cc2)c2ccccc2n1CC(O)COc1ccccc1 (stereo not drawn)	-13.8	1.2	37.0*	2.2	25.4*
O=C(CCCCCN1C(=O)[C@@H]2Cc3ccccc3CN2C1=O)Nc1ccccc1Cl	-3.0	/	1.4	/	8.5
C[C@H](CO)N1C[C@H](C)[C@@H](CN(C)S(=O)(=O)c2ccccc2)Oc2ccc(NS(=O)(=O)c3cn(C)cn3)cc2C1=O	-5.2	/	1.7	/	0.4
O=C(CC(=O)c1ccccc1)Nc1ccccc1C(F)(F)F	-18.6	/	-1.9	/	0.4
N#Cc1ccc(NC(=O)Nc2cccc(C#N)c2)cc1	/	12.4*	/	22.7*	/
CN(C)c1ccc(/C=C/C(=O)c2cccnc2)cc1	-18.9	33.5*	90.1*	42.5*	86.0*
CC(C)(C)c1ccc(C(=O)NC(=S)NNC(=O)c2cccs2)cc1	-11.4	5.1	100.7*	19.0*	93.0*
COc1ccc(OC)c(-c2c3cc(O)c(=O)cc-3oc3cc(O)c(O)cc23)c1	-11.6	3.0	714.8*	7.4	485.5*
CCc1ccc(NC(=O)C(C)OC(=O)/C=C/c2ccc(O)c(OC)c2)cc1 (stereo not drawn)	-11.0	/	45.2*	/	33.6*
O=[N+]([O-])c1ccc(Oc2ccc(S(=O)(=O)Nc3ccccc3)cc2)cc1	-15.9	9.3	31.2*	20.6*	22.4*
COc1ccccc1N1N=C(c2ccc([N+](=O)[O-])cc2)CC1c1ccccc1 (stereo not drawn)	-22.0	/	29.8*	/	28.1*
CC(C)=C(C#N)c1nc2ccccc2s1	-6.4	8.3	36.5*	17.2	39.8*
N=C1/C(=C\c2coc3ccc(O)cc3c2=O)C(=O)N=C2SC=CN12	-25.7	17.9*	47.1*	84.2*	42.4*
CN(CC(=O)NC1CCCc2ccccc21)C1CCCCC1 (stereo not drawn)	-7.4	0.7	-0.1	-1.4	-1.3
Cc1cccc(N2C(=O)c3cccc4cccc(c34)C2=O)c1	-5.0	/	-2.1	/	-0.5
COc1ccc(S(=O)(=O)Nc2ncccn2)cc1	-0.5	/	0.3	/	-0.6
CC1CCN(C(=O)CCCC(=O)N2CCC(C)CC2)CC1	0.8	/	0.2	/	-0.1
Cn1c(=O)c(C(=O)COc2ccc(C#N)cc2)c(N)n(Cc2ccccc2)c1=O	-38.1	2.0	31.9*	4.4	28.3*
O=C1c2cccc3c(N4CCCCC4)ccc(c23)C(=O)N1c1cccc(O)c1	-13.5	32.8*	33.1*	70.5*	39.8*
SMILES	OXTR potentiator	TRPML3 ag	OXTR ag	zfTRPN1 agonist	V1R ag counter
O=[N+]([O-])c1ccc(C2CCCC/C2=N/OCc2ccccc2F)c([N+](=O)[O-])c1 (stereo not drawn)	-11.6	0.1	5.2	-0.4	0.8
COc1ccc(CNC(=O)COC(=O)/C=C/c2cccc(Cl)c2)cc1	-0.8	/	8.3	/	6.9
CCCCCCCCCC[N+](C)(C)CC/C=C1/c2ccccc2Sc2ccc(Cl)cc21	-12.8	/	31.3*	/	36.9*
COCc1nnc(SCC(=O)NCc2ccccc2)n1-c1ccccc1	-3.4	-0.6	0.3	24.8*	1.6
CC(C)CSC1=NSC2=NC(=O)/C(=C\c3coc4ccccc4c3=O)C(=N)N12	-21.4	12.9*	120.8*	21.4*	43.2*
CC(=O)Oc1ccc2c(c1)Oc1cc(OC(C)=O)ccc1C21OC(=O)c2ccccc21	-9.4	506.3*	937.8*	+	+
COc1ccc([C@H]2C(C(=O)O)=C[C@@H](CC3CCCC3)N2S(=O)(=O)c2ccc(C)cc2)cc1OC	3.1	/	0.5	/	1.4
O=[N+]([O-])c1cc(S(=O)(=O)N2CCCCCC2)ccc1Cl	/	22.3*	/	-2.7	/
CC(C)OP(=O)(c1ccc(N(C)C)cc1)C(O)c1ccc(C(C)C)cc1 (stereo not drawn)	-4.7	/	1.3	/	-0.2
COCc1ccc(CN2CCC(C(=O)Nc3cccc(-c4cscn4)c3)CC2)o1	-4.3	/	0.6	/	0.6
Cc1cc(C)nc(S/C=C/C(=O)c2ccccc2F)n1	6.7	-0.4	-1.9	-2.1	0.6
Cc1cccc(CC2CC(=O)N(c3ccccc3)C2=O)c1 (stereo not drawn)	4.8	0.1	-0.4	-0.4	-0.1
OCCNCc1c(OCc2ccc(Cl)cc2)ccc2ccccc12	-19.8	/	29.9*	/	29.6*
Cc1cc(C(=O)CCl)c(C)n1-c1cccc(S(=O)(=O)N2CCOCC2)c1	-4.7	1.2	0.0	1.9	0.0
CN(CC(=O)Nc1c(Cl)cccc1Cl)C(=O)CCC1CCCC1	-3.4	/	-1.4	/	-0.5
Cn1cc([N+](=O)[O-])c(C(=O)Nc2nc(-c3ccc(Cl)cc3)cs2)n1	-19.4	1.1	31.8*	2.1	35.9*
Nc1ccc2c3c(cccc13)C(=O)N(c1ccccc1)C2=O	/	111.2*	/	125.4*	/
COc1cc2c(cc1OC)C(Nn1cnnc1)=NC1(CCCC1)C2	3.2	0.3	-0.3	0.8	0.5
CC(C)(C(N)=O)N1CCN(c2ncc(C(F)(F)F)cc2Cl)CC1	-17.0	0.7	5.2	2.3	9.3
COc1ccc(CN2C(=NC(=O)C3CC3)SC3CS(=O)(=O)CC32)cc1OC (stereo not drawn)	-17.9	/	-0.3	/	0.1
Cn1c(=O)c(N)c2c3c(c(Br)ccc31)C(=O)c1ccccc1-2	-19.0	1.8	24.9*	3.2	28.1*
COc1ccc(CN2CSC(=S)N(Cc3ccc(OC)cc3)C2)cc1	-9.2	0.8	1.4	1.1	0.9
CN(C)c1ncc(S(=O)(=O)c2ccc(Cl)cc2)c(-c2ccc(Cl)cc2Cl)n1	-7.4	1.4	-0.8	-0.1	0.7
COc1ccc(/C=C2\CCc3c2nc2ccccc2c3C(=O)O)cc1OC	-3.9	1.1	10.9	0.6	10.6
COc1ccccc1CNC(=O)C(=O)NCC1OCCCN1S(=O)(=O)c1ccc(F)cc1C (stereo not drawn)	-4.0	/	-0.3	/	1.9
CCN1CCN(CCCNC(=O)CCC(=O)N2CC(C)Oc3ccc(C)cc32)CC1 (stereo not drawn)	-4.9	/	-0.2	/	0.5
